Measurements reported in ChEMBL document CHEMBL5223087, “First-in-Class Cyclic Temporin L Analogue: Design, Synthesis, and Antimicrobial Assessment” (J Med Chem, 2021).
In brackets after ≈: the same amount, converted by molar mass. Bridge positions count the residues as written; N and C are the ends. Square brackets hold non-standard residues; d marks the D form. Triazole bridges read from a SMILES are 1,4-linked. Peptide text beside a SMILES is read from it. dLys(N3) = [N-]=[N+]=NCCCC[C@@H](N)C(=O)O; Lys(N3) = [N-]=[N+]=NCCCC[C@H](N)C(=O)O; Pra = C#CC[C@H](N)C(=O)O

What was measured:
Format in all cases: functional
Conditions in all cases: time 16-18 hrs
[1] = test system: Escherichia coli; test: Antimicrobial activity against Escherichia coli ATCC 25922 assessed as reduction in bacterial growth incubated for 16 to 18 hrs by microdilution susceptibility test
Outline: (§1)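 Broth microdilution in Mueller–Hinton broth. Mid-log bacteria at 1 × 10⁶ CFU/mL final, peptide twofold serial dilutions 100 to 0.78 μM final. Incubated 16–18 h at 37 °C. MIC taken as the lowest concentration giving total (100%) growth inhibition.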

[2] = test system: Acinetobacter baumannii; test: Antimicrobial activity against Acinetobacter baumannii ATCC 19606 assessed as reduction in bacterial growth incubated for 16 to 18 hrs by microdilution susceptibility test; outline: as §1
[3] = test system: Staphylococcus aureus; test: Antimicrobial activity against Staphylococcus aureus ATCC 25923 assessed as reduction in bacterial growth incubated for 16 to 18 hrs by microdilution susceptibility test; outline: as §1
[4] = test system: Pseudomonas aeruginosa; test: Antimicrobial activity against Pseudomonas aeruginosa ATCC 27853 assessed as reduction in bacterial growth incubated for 16 to 18 hrs by microdilution susceptibility test; outline: as §1
[5] = test system: Staphylococcus epidermidis; test: Antimicrobial activity against Staphylococcus epidermidis ATCC 12228 assessed as reduction in bacterial growth incubated for 16 to 18 hrs by microdilution susceptibility test; outline: as §1
[6] = test system: Priestia megaterium; test: Antimicrobial activity against Bacillus megaterium Bm11 assessed as reduction in bacterial growth incubated for 16 to 18 hrs by microdilution susceptibility test; outline: as §1

Row | Compound | MIC [1] | MIC [2] | MIC [3] | MIC [4] | MIC [5] | MIC [6]
1 | CC(C)C[C@H](NC(=O)[C@@H]1CCC(=O)NCCCC[C@H](NC(=O)[C@H](Cc2c[nH]c3ccccc23)NC(=O)[C@@H]2CCCN2C(=O)[C@@H](NC(=O)[C@@H](N)Cc2ccccc2)C(C)C)C(=O)N[C@@H](CO)C(=O)N[C@@H](CCCCN)C(=O)N[C@@H](Cc2ccccc2)C(=O)N[C@H](CC(C)C)C(=O)NCC(=O)N[C@@H](CCCNC(=N)N)C(=O)N1)C(N)=O (H-FVPWKSKF[dL]GREL-NH2; lactam 5-12) | > 100 µM | > 100 µM | > 100 µM | > 100 µM | > 100 µM | 100 µM (≈ 159 µg/mL)
2 | CC[C@H](C)[C@H](NC(=O)[C@H](CCCNC(=N)N)NC(=O)CNC(=O)[C@H]1CCCCn2cc(nn2)C[C@H](NC(=O)[C@H](Cc2c[nH]c3ccccc23)NC(=O)[C@@H]2CCCN2C(=O)[C@@H](NC(=O)[C@@H](N)Cc2ccccc2)C(C)C)C(=O)N[C@@H](CO)C(=O)N[C@@H](CCCCN)C(=O)N[C@@H](Cc2ccccc2)C(=O)N1)C(=O)N[C@@H](CC(C)C)C(N)=O (H-FVPW[Pra]SKF[dLys(N3)]GRIL-NH2; triazole 5-9) | 100 µM (≈ 160 µg/mL) | 100 µM (≈ 160 µg/mL) | > 100 µM | > 100 µM | > 100 µM | –
3 | CC[C@H](C)[C@H](NC(=O)[C@H](CCCNC(=N)N)NC(=O)CNC(=O)[C@@H](CC(C)C)NC(=O)[C@@H]1CCCCn2cc(nn2)C[C@H](NC(=O)[C@@H]2CCCN2C(=O)[C@@H](NC(=O)[C@@H](N)Cc2ccccc2)C(C)C)C(=O)N[C@@H](Cc2ccccc2)C(=O)N[C@@H](CO)C(=O)N[C@@H](CCCCN)C(=O)N1)C(=O)N[C@@H](CC(C)C)C(N)=O (H-FVP[Pra]FSK[Lys(N3)][dL]GRIL-NH2; triazole 4-8) | > 100 µM | > 100 µM | > 100 µM | > 100 µM | > 100 µM | –

Other lines, results leading:

Row | MIC [1] | MIC [2] | MIC [3] | MIC [4] | MIC [5] | MIC [6] | Compound
4 | > 100 µM | > 100 µM | > 100 µM | > 100 µM | > 100 µM | – | CC(C)C[C@H](NC(=O)[C@@H]1CCC(=O)NCCCC[C@H](NC(=O)[C@H](CCCCN)NC(=O)[C@H](CO)NC(=O)[C@H](Cc2ccccc2)NC(=O)[C@H](Cc2c[nH]c3ccccc23)NC(=O)[C@@H]2CCCN2C(=O)[C@@H](NC(=O)[C@@H](N)Cc2ccccc2)C(C)C)C(=O)N[C@H](CC(C)C)C(=O)NCC(=O)N[C@@H](CCCNC(=N)N)C(=O)N1)C(N)=O (H-FVPWFSKK[dL]GREL-NH2; lactam 8-12)
5 | – | – | > 100 µM | > 100 µM | > 100 µM | – | CC(C)C[C@H](NC(=O)[C@@H]1CCCCn2cc(nn2)C[C@H](NC(=O)[C@H](CCCCN)NC(=O)[C@H](CO)NC(=O)[C@H](Cc2ccccc2)NC(=O)[C@H](Cc2c[nH]c3ccccc23)NC(=O)[C@@H]2CCCN2C(=O)[C@@H](NC(=O)[C@@H](N)Cc2ccccc2)C(C)C)C(=O)N[C@H](CC(C)C)C(=O)NCC(=O)N[C@@H](CCCNC(=N)N)C(=O)N1)C(N)=O (H-FVPWFSK[Pra][dL]GR[Lys(N3)]L-NH2; triazole 8-12)
6 | > 100 µM | > 100 µM | > 100 µM | > 100 µM | > 100 µM | – | CC[C@H](C)[C@@H]1NC(=O)[C@H](CCCNC(=N)N)NC(=O)CNC(=O)[C@@H](CC(C)C)NC(=O)[C@H](Cc2ccccc2)NC(=O)[C@H](CCCCN)NC(=O)[C@@H](NC(=O)[C@H](Cc2ccccc2)NC(=O)[C@H](Cc2c[nH]c3ccccc23)NC(=O)[C@@H]2CCCN2C(=O)[C@@H](NC(=O)[C@@H](N)Cc2ccccc2)C(C)C)Cc2cn(nn2)CCCC[C@@H](C(N)=O)NC1=O (H-FVPWF[Pra]KF[dL]GRI[Lys(N3)]-NH2; triazole 6-13)
7 | > 100 µM | > 100 µM | > 100 µM | > 100 µM | > 100 µM | 100 µM (≈ 159 µg/mL) | CC[C@H](C)[C@H](NC(=O)[C@H](CCCNC(=N)N)NC(=O)CNC(=O)[C@H]1CCC(=O)NCCCC[C@H](NC(=O)[C@H](Cc2c[nH]c3ccccc23)NC(=O)[C@@H]2CCCN2C(=O)[C@@H](NC(=O)[C@@H](N)Cc2ccccc2)C(C)C)C(=O)N[C@@H](CO)C(=O)N[C@@H](CCCCN)C(=O)N[C@@H](Cc2ccccc2)C(=O)N1)C(=O)N[C@@H](CC(C)C)C(N)=O (H-FVPWKSKF[dE]GRIL-NH2; lactam 5-9)
